In brackets after ≈: the same amount, converted by molar mass.
Key:
[1] = Concentration required to kill 50% MRC-5 cells as detected by Alamar blue staining; format: toxicity, cell-based, MRC5; details: homo sapiens, read-out: TC50 (the source's name)
[2] = Plasma protein binding determined at 10uM by LC-MS/MS.; details: human
[3] = system: Schistosoma mansoni; assay: (§1) Concentration required to kill 50% of 42 day old worms 5 days after drug treatment.; format: functional, organism-based; details: Puerto Rican, 120 h
How it was run: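 Adult S. mansoni were perfused from CD1 mice 6 weeks post-infection and washed. They were cultured 3 pairs per well in 1 mL DMEM with 2 mM glutamine, penicillin/streptomycin and 10% FCS […] at 37 °C, 5% CO2. Viability of individual worms was scored on day 5 (120 h).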

[4] = Partition coefficient of compound between n-octanol and PBS (pH7.4); format: physicochemical; details: octanol/water, pH 7.4
How it was run: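 Shake-flask method using octanol and PBS pH 7.4, each pre-saturated with the other. Compound was shaken 2 h at 850 rpm, 25 °C, then the phases were separated by centrifugation and both layers diluted and analysed by LC-MS/MS. LogD = log(octanol AUC × relative dilution / buffer AUC).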

[5] = Solubility at 25 degC of compound (diluted from DMSO) in PBS at pH 7.4 determined after 24h (1h sonication, 22h shaking, 1h sonication) by LCMS/MS; format: physicochemical
[6] = system: Schistosoma mansoni; assay: Concentration required to kill 50% of 21 day old worms 5 days after drug treatment.; format: functional, organism-based; details: Puerto Rican, 120 h
How it was run: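 Juvenile S. mansoni (Puerto Rican strain) were perfused from CD1 mice 3 weeks post-infection and washed. They were cultured 6–8 per well in 200 µL DMEM with 2 mM glutamine, penicillin/streptomycin and 10% FCS at 37 °C, 5% CO2. Viability of individual worms was scored on day 5 after dosing (120 h).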

[7] = Percentage of parent compound remaining after incubation for 30 minutes with cyropreserved mouse hepatocytes at a concentration of 1uM compound and […], determined by LCMS; format: ADME, tissue-based, Hepatocyte; details: cryopreserved mouse hepatocytes, read-out: Stability
How it was run: (§2)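 Compound was incubated at 1 µM final (2 µM working solution mixed 1:1 with hepatocyte suspension) in supplemented KHB pH 7.4. Conditions: 37 °C, 5% CO2, gentle mixing, duplicates. Reaction quenched with ice-cold acetonitrile containing standard; analysed by LC-MS/MS. % remaining = AUC at t / AUC at T0.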

[8] = Concentration required to kill 50% MRC5 cells as detected by Alamar blue staining; details: homo sapiens, read-out: TC50 (the source's name)
[9] = system: Schistosoma mansoni; assay: Percentage of worms remaining following treatment of female CD1 mice infected with S. mansoni worms (21 day old - juvenile or 42 day old - adult) with compound by oral gavage. Worms were recovered by portal perfusion with citrate saline 8-14 days post treatment and counted. Percentages are from a mean of 5 or 6 animals.; format: functional, Mus musculus; set-up: concentration or dose not given beside the values
How it was run: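 Female CD1 mice were infected subcutaneously with 150 cercariae and treated at day 21 (juvenile) or day 42 (adult). Single oral gavage, or two doses 12 h apart, given in 7% Tween-80/3% ethanol/water (sonicated) or in 1:19 DMSO:corn oil. Controls received vehicle only. Worm recoveries are group means, n = 5–6.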

[10] = Mean plasma concentration at 24h in Swiss albino male mice at […] per compound (administered orally in a mixture of 5 compounds to 3 mice) assessed by LCMS/MS.; format: ADME, organism-based; details: mouse, po
[11] = Mean volume of distribution at steady state in Swiss albino male mice at 1 mg/kg per compound (administered iv in a mixture of 5 compounds to 3 mice) assessed by LCMS/MS.; format: ADME, organism-based; details: mouse, in vivo, read-out: Volume
How it was run: (§3)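 Male Swiss albino mice (~30 g), 3 per experiment, mostly dosed as mixtures of 5 compounds iv via the lateral tail vein. Vehicle: 10% DMSO/90% 50 mM Na2HPO4 with 0.5% Tween-80. Plasma stored at −20 °C and quantified by LC-MS after acetonitrile precipitation.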

[12] = Mean time to peak plasma concentration in Swiss albino male mice at […] per compound (administered orally in a mixture of 5 compounds to 3 mice) assessed by LCMS/MS.; format: ADME, organism-based; details: mouse, po
[13] = Concentration required to kill 50% HepG2 cells as detected by MTT staining; format: toxicity, cell-based; details: homo sapiens, read-out: TC50 (the source's name)
[14] = Solubility at 25 degC of compound (diluted from DMSO) in FeSSIF at pH 5.0 (11.2 g/l of SIF powder [Na-taurocholate: 15.0mM, Lecithin:3.75mM, Pancreatin:40mg/ml], 4.04 g/l of NaOH, 8.65 g/l Glacial Acetic Acid, 11.87 g/l NaCl) determined after 24h (1h sonication, 22h shaking, 1h sonication) by LCMS/MS; format: physicochemical
[15] = Mean AUC inf in Swiss albino male mice at 1 mg/kg per compound (administered iv in a mixture of 5 compounds to 3 mice) assessed by LCMS/MS.; format: ADME, organism-based; details: male, Swiss albino, mouse, in vivo
How it was run: as §3, with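 “Tween-80. Blood sampled at 5, 15, 30 min and 1, 2, 4, 8, 24 h.” for “Tween-80.”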

[16] = Concentration of drug in plasma at 4h following oral drug adminstration at given dose. Determined by LCMS/MS; format: ADME, organism-based; details: CD1, mouse
How it was run: (§4)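 Plasma sampled from the mice of the efficacy experiments, each animal sampled once: one animal per group at 1, 4 and 8 h, two per group at 24 h. Plasma prepared by acetonitrile protein precipitation and analysed by LC-MS against a 10-point calibration line spiked in blank matrix, with QCs at three or more levels.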

[17] = Mean half-life in Swiss albino male mice at 1 mg/kg per compound (administered iv in a mixture of 5 compounds to 3 mice) assessed by LCMS/MS.; format: ADME, organism-based; details: mouse, in vivo; how it was run: as §3
[18] = Mean oral bioavailability in Swiss albino male mice at […] per compound (administered in a mixture of 5 compounds to 3 mice) assessed by LCMS/MS.; also: dose 2.5 mg/kg; format: ADME, organism-based; details: male, Swiss albino, mouse, in vivo, read-out: Bioavailability
[19] = Solubility at 25 degC of compound (diluted from DMSO) in FaSSIF at pH 6.5 (2.24 g/l of SIF powder [Na-taurocholate: 3.0mM, Lecithin:0.75mM, Pancreatin:10mg/ml], 0.42 g/l of NaOH, 4.4 g/l NaH₂PO₄ monobasic dihydrate, 6.19 g/l NaCl) determined after 24h (1h sonication, 22h shaking, 1h sonication) by LCMS/MS; format: physicochemical
[20] = Percentage of parent compound remaining after incubation for 90 minutes with cyropreserved mouse hepatocytes at a concentration of 1uM compound and […], determined by LCMS; format: ADME, tissue-based, Hepatocyte; details: cryopreserved mouse hepatocytes, read-out: Stability; how it was run: as §2
[21] = Plasma protein binding determined at 10uM by LC-MS/MS.; format: ADME, cell-free
How it was run: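 Equilibrium dialysis of plasma spiked at 10 µM (0.1% DMSO) against PBS pH 7.4, 6 h at 37 °C, duplicates. Both chambers analysed by LC-MS/MS after acetonitrile precipitation. % free = buffer/plasma area ratio; recovery also calculated.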

[22] = Percentage of parent compound remaining after incubation for 90 minutes with cyropreserved human hepatocytes at a concentration of 1uM compound and 1 million cells/uL, determined by LCMS/MS; format: ADME, tissue-based, Hepatocyte; details: cryopreserved human hepatocytes, read-out: Stability; how it was run: as §2
[23] = Mean plasma concentration at 4h in Swiss albino male mice at […] per compound (administered orally in a mixture of 5 compounds to 3 mice) assessed by LCMS/MS.; format: ADME, organism-based; details: mouse, po
[24] = Mean observed clearance in Swiss albino male mice at 1 mg/kg per compound (administered iv in a mixture of 5 compounds to 3 mice) assessed by LCMS/MS.; format: ADME, organism-based; details: male, Swiss albino, mouse, in vivo, read-out: Clearance (converted)
How it was run: as §3, with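 “Tween-80. Blood sampled at 5, 15, 30 min and 1, 2, 4, 8, 24 h.” for “Tween-80.”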

[25] = Concentration of drug in plasma at 24h following oral drug adminstration at given dose. Determined by LCMS/MS; format: ADME, organism-based; details: CD1, mouse; how it was run: as §4
[26] = system: Schistosoma haematobium; assay: Concentration required to kill 50% of 84 day old worms 5 days after drug treatment.; format: functional, organism-based; details: Egyptian, 120 h
[27] = system: Schistosoma japonicum; assay: as §1; format: functional, organism-based; details: Chinese, 120 h

Q: With `COc1ccc(-c2cnc3cnc(-c4cccc(C(C)C)c4)cn23)cc1OC` as the compound, how does the CC50 [1] read?
A: Its CC50 is 27800 nM.

Q: And the Binding [2]?
A: Its Binding is 99.985%.

Q: And the EC50 [3]?
A: The EC50 was 1340 nM.

Q: And the Lipophilicity [4]?
A: Its Lipophilicity is 4.92 =.

Q: What about the solubility kinetic at 24 h [5] of the same compound?
A: Its solubility kinetic at 24 h is 2.62 µM (≈ 0.978 µg/mL).

Q: And the EC50 [6]?
A: The EC50 was 2570 nM.

Q: Which results are given for `COc1ccc(-c2cnc3cnc(-c4cccc(C(C)C)c4)cn23)cc1O`?
A: CC50 [1]: 18600 nM; EC50 [3]: 263 nM; remaining at 0.5 h, 1 µM [7]: 26.4%; Lipophilicity [4]: 3.56 =; solubility kinetic at 24 h [5]: 2.29 µM (≈ 0.823 µg/mL); EC50 [6]: 486 nM; CC50 [8]: 18600 nM

Q: For `CCc1nc2cnc(-c3ccc(F)c(C(F)(F)C(F)(F)F)c3)cn2c1-c1c(F)cc(O)cc1F`, which Efficacy [9] is on record?
A: The Efficacy was 49.1%.

Q: What about the concentration at 24 h [10] of the same compound?
A: The concentration at 24 h was 123 ng/mL.

Q: What about the Vd [11] of the same compound?
A: The Vd was 7.32 L/kg.

Q: What about the Tmax [12] of the same compound?
A: The Tmax was 0.25 h.

Q: And the EC50 [3]?
A: The EC50 was 9.11 nM.

Q: And the CC50 [13]?
A: Its CC50 is 7230 nM.

Q: And the solubility kinetic at 24 h [14]?
A: Its solubility kinetic at 24 h is 200 µM (≈ 97.5 µg/mL).

Q: What about the AUC(0-inf) [15] of the same compound?
A: Its AUC(0-inf) is 2210 ng·h/mL.

Q: What about the concentration at 4 h [16] of the same compound?
A: Its concentration at 4 h is 104 ng/mL.

Q: And the half-life [17]?
A: The half-life was 24.7 h.

Q: What about the bioavailability [18] of the same compound?
A: The bioavailability was 83.2%.

Q: What about the solubility kinetic at 24 h [19] of the same compound?
A: Its solubility kinetic at 24 h is 111 µM (≈ 54.1 µg/mL).

Q: And the Lipophilicity [4]?
A: Its Lipophilicity is 6.33 =.

Q: And the solubility kinetic at 24 h [5]?
A: Its solubility kinetic at 24 h is 0.742 µM (≈ 0.362 µg/mL).

Q: And the remaining at 1.5 h, 1 µM [20]?
A: Its remaining at 1.5 h, 1 µM is 61.5%.

Q: What about the Binding ([21]; human) of the same compound?
A: Its Binding is 99.9955%.

Q: What about the Binding ([21]; mouse) of the same compound?
A: Its Binding is 99.9935%.

Q: What about the remaining at 1.5 h, 1 µM [22] of the same compound?
A: Its remaining at 1.5 h, 1 µM is 41.7%.

Q: And the concentration at 4 h [23]?
A: The concentration at 4 h was 208 ng/mL.

Q: What about the EC50 [6] of the same compound?
A: The EC50 was 13.6 nM.

Q: What about the clearance [24] of the same compound?
A: The clearance was 3.82 mL/min/kg.

Q: And the concentration at 24 h [25]?
A: The concentration at 24 h was 10.4 ng/mL.

Q: With `O=C(C1CCCCC1)N1CC(=O)N2CCc3ccccc3C2C1` (stereo unspecified) [PRAZIQUANTEL] as the compound, how does the Efficacy [9] read?
A: Its Efficacy is 79%.

Q: And the CC50 [1]?
A: Its CC50 is > 50000 nM.

Q: And the EC50 [26]?
A: Its EC50 is 84.4 nM.

Q: What about the EC50 [3] of the same compound?
A: Its EC50 is 300 nM.

Q: What about the EC50 [6] of the same compound?
A: The EC50 was 4700 nM.

Q: What about the EC50 [27] of the same compound?
A: The EC50 was 161 nM.
